Measurements pooled from the literature.
Compare with care: the assays were run in different laboratories.
BTK: Tyrosine-protein kinase BTK (BTK, Homo sapiens, UniProt Q06187)
BTK R28H: Tyrosine-protein kinase BTK (BTK, Homo sapiens, UniProt Q06187, R28H)

SMILES | target | read-out | action | method | concentration | endpoint | result
COc1ccc(COc2ccc(Cc3cnc(N)nc3N)cc2OC)cc1 | BTK | cell-free assay | – | – | 0.5 µM | remaining signal | 104%
FC(F)c1nc2ccccc2n1-c1nc(N2CCOCC2)nc(N2CCOCC2)n1 | BTK | enzyme activity | inhibitor | – | 10 µM | remaining activity | 98%
O=C1Nc2ccc(Cl)cc2C1=Cc1cc(Cl)c(O)c(Cl)c1 | BTK | cell-free assay | – | – | 0.5 µM | remaining signal | 92.1%
CCC(=O)N[C@H]1CC[C@@H](C(=O)N(C)c2ccc(-c3nc4ccccc4o3)cc2)C1 | BTK | cell-free assay | – | competition with immobilised ligand | 1 µM | remaining binding | 77%
CC(C)(C=C(C#N)C(=O)N1CCC[C@H]1Cn1nc(-c2ccc(Oc3ccccc3)cc2F)c2c(N)ncnc21)N1CCOCC1 | BTK | enzyme activity | inhibitor | – | – | KI (inactivation) | 14 nM
COc1cc(Nc2cnc(C#N)c(O[C@H](C)CN(C)C)n2)ncc1-c1cnn(C)c1 | BTK | enzyme activity | inhibitor | radiometric | 1 µM | remaining activity | 88%
COc1cc(/C=C/C(=O)CC(=O)/C=C/c2ccc(O)c(OC)c2)ccc1O | BTK | enzyme activity | inhibitor | – | 1 µM | activity vs control | 90%
CS(=O)(=O)N1CCCC(NC(=O)[C@H](CCC2CCCCC2)NC(=O)c2ccc(CNC(=O)c3cnc4ccccn34)cc2)C1 (stereo partly shown) | BTK | cell-free assay | – | competition with immobilised ligand | 0.1 µM | remaining binding | 100%
Cc1cc(NC(=O)c2cccc3cc(-c4cccc5[nH]nc(N)c45)ccc23)ccc1F | BTK R28H | enzyme activity | inhibitor | – | 0.1 µM | activity vs control | 84%
FC(F)(F)c1ccc2c(c1)nc(-c1cccnc1)n2C1CC1 | BTK | cell-free assay | – | competition with immobilised ligand | 1 µM | remaining binding | 93%
CC(C)(O)[C@H]1CC[C@H](Nc2ccc3ncc(-c4cccc(C(F)(F)F)c4)n3n2)CC1 | BTK | enzyme activity | inhibitor | – | 1 µM | remaining activity | 88%
c1nc2c(Nc3ccc4c(c3)OCCO4)nc(Nc3ccc4c(c3)OCCO4)nc2[nH]1 | BTK | enzyme activity | inhibitor | – | 10 µM | activity vs control | 0.65%
O=C(NCCCC1CCCCC1)c1ccc(CNC(=O)c2cnn(-c3ccccc3)c2C(F)(F)F)cc1 | BTK | cell-free assay | – | competition with immobilised ligand | 0.1 µM | remaining binding | 100%
COc1ccc(F)cc1C(=O)NCc1ccc(-c2nn([C@@H](C)C(F)(F)F)c(N)c2C(N)=O)cc1 | Tyrosine-protein kinase BTK (BTK, Homo sapiens, UniProt Q06187, C481S) | binding | – | SPR | – | koff | 0.00013 s⁻¹
Cc1ccc(NC(=O)c2ccc(C)c(C(F)(F)F)c2)cc1C#Cc1nn(C2CCC(O)CC2)c2ncnc(N)c12 (stereo not shown) | BTK R28H | cell-free assay | – | – | 10 µM | remaining signal | 71%
O=C(Nc1cnn(-c2csc(C(=O)NC3COC3)c2)c1)Nc1ccccc1Cl | BTK | enzyme activity | inhibitor | – | 5 µM | remaining activity | 92.6%
Nc1nc(Nc2ccccc2)sc1C(=O)c1c(F)cccc1F | BTK | enzyme activity | inhibitor | – | 10 µM | remaining activity | 68%
Nc1ncnc2occ(-c3ccc(NC(=O)Nc4cc(C(F)(F)F)ccc4F)cc3)c12 | BTK | cell-free assay | – | – | 20 µM | remaining signal | 26%
C[C@@H]1CN(c2cc(-c3n[nH]c4ccc(OC5(C)CC5)cc34)ncn2)C[C@H](C)O1 | BTK | cell-free assay | – | competition with immobilised ligand | 0.1 µM | remaining binding | 73%
C=CC(=O)N1CCC[C@@H]1Cn1nc(-c2ccc(Oc3ccccc3)cc2F)c2c(N)ncnc21 | BTK | enzyme activity | inhibitor | – | – | kinact/KI | 1.9e+06 M⁻¹ s⁻¹
Cc1ccc(C(=O)NCc2ccsc2)cc1C#Cc1cn(C(C)C)c2ncnc(N)c12 | BTK | enzyme activity | inhibitor | – | 1 µM | activity vs control | 73%
N#CC1(c2ccccn2)CCN(Cc2cc(C(=O)N3CCCC3)c(=O)n3ccccc23)CC1 | BTK | cell-free assay | – | competition with immobilised ligand | 1 µM | remaining binding | 100%
Cc1cnc(NC2CCOCC2)nc1-n1cnc(C(=O)NC(CN)c2cc(F)cc(Cl)c2)c1 (stereo not shown) | BTK | enzyme activity | inhibitor | radiometric | 1 µM | remaining activity | 102%
CC(C)(C)c1nc(-c2cccc(NS(=O)(=O)c3c(F)cccc3F)c2F)c(-c2ccnc(N)n2)s1 | BTK | enzyme activity | inhibitor | radiometric | 1 µM | remaining activity | 96%
CN(C)CC#Cc1ccc(OCCCc2sc(N3CCc4cccc(C(=O)Nc5nc6ccccc6s5)c4C3)nc2C(=O)O)c(F)c1 | BTK | cell-free assay | – | competition with immobilised ligand | 1 µM | remaining binding | 96%
N#CCCc1ccc2c(c1)-c1[nH]c3ccc([N+](=O)[O-])cc3c1CC(=O)N2 | BTK | cell-free assay | – | – | 0.5 µM | remaining signal | 94.6%
CCC(=N\O)/C(C)=C/c1ccc(F)cc1 | BTK | cell-free assay | – | competition with immobilised ligand | 1 µM | remaining binding | 78%
Cc1sc(C(=O)NC2COC2)cc1-n1cc(NC(=O)Nc2c(F)cccc2Cl)cn1 | BTK | enzyme activity | inhibitor | – | 10 µM | remaining activity | 87.6%
